Consider two compounds from ChEMBL document CHEMBL1122307, “Mitomycin C and porfiromycin analogues with substituted ethylamines at position 7” (J Med Chem, 1983).

Data set [1] can be described thus: Partition coefficient (logP). The class given is physicochemical. The settings on record: octanol/water.
For data set [2], the system named is B16. Put plainly: (§1) Median survival time (% T/C) after ip administration in B-16 melanoma in mice (dose mg/kg/day). The class given is functional, Mus musculus. In short, it runs like this: (§2)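 B-16 melanoma in mice, run by the standard NCI protocol. Drug given ip on days 1, 4 and 7, ten mice per dose. Read-outs were median survival time as % T/C of controls and average body-weight change in g.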

In data set [3] the test system is B16. The description is as §1. The class given is functional, Mus musculus. In short, it runs like this:
as §2
The source holds these as a separate data set.

The test system of data set [4] is B16. Put plainly: (§3) Average weight change after ip administration in B-16 melanoma in mice (dose mg/kg/day). The class given is functional, Mus musculus. In short, it runs like this:
as §2

Data set [5] concerns B16. The description is as §3. Format: functional, Mus musculus. In short, it runs like this: as §2
The source holds these as a separate data set.

In data set [6] the test system is L1210. The experiment in a line: Maximum % T/C against L-1210 leukemia cells in mice. Format: functional, Mus musculus. In short, it runs like this:
(§4)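 L-1210 leukemia in mice, run by the standard NCI protocol with one dose on day 1. % T/C is based on survival. Repeated assays are reported as both values.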

The subject of data set [7] is L1210. Put plainly: Minimum effective dose required for antitumor activity against L-1210 leukemia cells in mice. Format: functional. The settings on record: Mus musculus, read-out: MED. In short, it runs like this: as §4
The test system of data set [8] is L1210. The experiment in a line: Optimal dose required for antitumor activity L-1210 leukemia cells in mice. The class given is functional, Mus musculus. In short, it runs like this: as §4
In data set [9] the test system is P388. The experiment in a line: Leukopenia % change in WBC at optimal dose on 3rd day. The class given is functional, Mus musculus.
Data set [10] has as its system P388. Put plainly: Maximum % T/C against P-388 murine leukemia cells in mice. Format: functional, Mus musculus. In short, it runs like this: (§5)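 P-388 ascites leukemia, 10⁶ cells implanted ip in female CDF₁ mice. Six mice per dose, with 10 saline-injected controls. A six-mouse mitomycin C group was run at each dose in the same experiment. % T/C = median survival time treated/control × 100 at the optimal dose. MED is the lowest dose giving T/C ≥ 125.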

Data set [11] deals with P388. The experiment in a line: Maximum % T/C with mitomycin C against P-388 murine leukemia cells in mice. The class given is functional, Mus musculus. In short, it runs like this: as §5
The test system of data set [12] is P388. Put plainly: Optimal dose required for antitumor activity against P-388 murine leukemia cells in mice. The class given is functional, Mus musculus. In short, it runs like this:
as §5

Data set [13] deals with P388. The experiment in a line: Minimum effective dose required for antitumor activity against P-388 murine leukemia cells. Format: functional. The settings on record: Mus musculus, read-out: MED. In short, it runs like this: as §5
Data set [14] is described as follows: Therapeutic ratio as optimal dose/minimal effective dose. Format: ADME. The settings on record: mouse, p388; read-out: TR.
For data set [15], the system named is B16. Put plainly: Average weight change after ip administration inB-16 melanoma in mice (dose mg/kg/day). Format: functional, Mus musculus. In short, it runs like this: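 Mice bearing B-16 melanoma were tested under the standard NCI protocol at Arthur D. Little. Compound was injected ip on days 1, 4 and 7, with ten mice per dose. Average body-weight change is reported in g. Alongside it, median survival time was given as % T/C and cures as tumor-free survivors on day 45.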

Data set [16] has as its system B16. The experiment in a line: Average weight change after ip administration of in B-16 melanoma in mice (dose mg/kg/day). Format: functional, Mus musculus. In short, it runs like this: as §2
The subject of data set [17] is B16. The data set is described as §1. Format: functional. In short, it runs like this: as §2
Data set [18] relates to B16. Described as §1. Format: functional. In short, it runs like this:
as §2
This is another data set of the same source.

Data set [19] concerns B16. The experiment in a line: Tumor free survivors on 45th day after ip administration in B-16 melanoma in mice (dose mg/kg/day); 0.
The test system of data set [20] is B16. Put plainly: Tumor free survivors on 45th day after ip administration of in B-16 melanoma in mice (dose mg/kg/day); 0.

SMILES strings stand for the structures. “And” between values parts separate entries of the source, which are not always exact repeats. Equal values may be shown once.

Compound `COC12[C@@H]3N[C@@H]3CN1C1=C(C(=O)/C(=N/CCS)C(C)=C1O)[C@@H]2COC(N)=O` (stereo partly drawn) displayed a logP in [1] of 0.63. The T/C with B16 [2] was found to be 190%; in the data set with B16 [3], 218%; in the data set on L1210 [6] it was 168%; in the data set with P388 [10], 313%; in the data set with P388 [11], 181%. Also, the Average weight change with B16 [4] and with B16 [5] was -0.5 g throughout. Besides, the minimal effective dose with L1210 [7] stood at 1.6 mg/kg; in the data set on P388 [13], 0.2 mg/kg. Also, the Dose was determined as 9.6 mg/kg in the data set with L1210 [8] and 12.8 mg/kg with P388 [12]. Besides, in the data set on P388 [9], the “Change in WBC” value is listed as -35%. Further, the selectivity ratio in data set [14] was found to be 64.

For `CO[C@@]12[C@H](COC(N)=O)C3=C(C(=O)C(C)=C(N)C3=O)N1C[C@@H]1N[C@@H]12` [MITOMYCIN], the Average weight change in the data set with B16 [4] is given as -1.1 g; in the data set on B16 [15], -0.7 g; in the data set on B16 [16], -2.2 g. In addition, the T/C is 190% in the data set with B16 [17]; 160% and 127% with B16 [18]; 124% in the data set with L1210 [6]; 161% in the data set with P388 [10]. Moreover, in the data set on L1210 [7], the minimal effective dose is 3 mg/kg. Moreover, the Dose came to 3 mg/kg in the data set on L1210 [8] and 3.2 mg/kg in the data set with P388 [12]. Moreover, the “Change in WBC” value in the data set with P388 [9] is on record as -42%. In data set [14], the selectivity ratio turned out to be 16. The Cures with B16 [19] and in the data set on B16 [20] was 0 each time.
